Here are results for eleven molecules from ChEMBL document CHEMBL2434960 (Eur J Med Chem, 2013).

As usually defined, the Ki is the dissociation constant of the complex between target and ligand, obtained from inhibition or displacement.

Each structure is given as a SMILES string.

The target of this test is Replicase polyprotein 1a (Severe acute respiratory syndrome-related coronavirus, UniProt P0C6U8). Briefly: Inhibition of SARS coronavirus 3CL-protease by fluorescence assay. A digest of the protocol: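 Protease inhibition was measured by a fluorometric assay. Substrate concentration was held constant while inhibitor concentration was varied, and the kinetic parameters gave Ki values.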
`CC(C)C[C@H](NC(=O)c1nc2ccccc2s1)C(=O)N[C@@H](C[C@@H]1CCNC1=O)C(=O)c1nc2ccccc2s1`: the Ki was 800 nM. In other words, the sub-micromolar range.
The value for `CC(C)C[C@H](NC(=O)C1Cc2ccccc2N1)C(=O)N[C@@H](C[C@@H]1CCNC1=O)C(=O)c1nc2ccccc2s1` (stereo partly specified) was 120 nM; that for `CC(C)C[C@H](NC(=O)c1cc2ccccc2o1)C(=O)N[C@@H](C[C@@H]1CCNC1=O)C(=O)c1nc2ccccc2s1` was 14000 nM; that for `CC(C)C[C@H](NC(=O)c1c[nH]c2ccccc12)C(=O)N[C@@H](C[C@@H]1CCNC1=O)C(=O)c1nc2ccccc2s1` was 680 nM.
The value for `CC(C)C[C@H](NC(=O)c1cc2cc(O)ccc2[nH]1)C(=O)N[C@@H](C[C@@H]1CCNC1=O)C(=O)c1nc2ccccc2s1` was 160 nM.
The value for `COc1ccc2cc(C(=O)N[C@@H](CC(C)C)C(=O)N[C@@H](C[C@@H]3CCNC3=O)C(=O)c3nc4ccccc4s3)[nH]c2c1` was 330 nM.
Regarding `CC(C)C[C@H](NC(=O)c1cc2c(OC(C)C)cccc2[nH]1)C(=O)N[C@@H](C[C@@H]1CCNC1=O)C(=O)c1nc2ccccc2s1`, the affinity, expressed as Ki, was 48 nM.
The value for `COc1ccc2[nH]c(C(=O)N[C@@H](CC(C)C)C(=O)N[C@@H](C[C@@H]3CCNC3=O)C(=O)c3nc4ccccc4s3)c(C)c2c1` was 6700 nM.
Under `CCc1c(C(=O)N[C@@H](CC(C)C)C(=O)N[C@@H](C[C@@H]2CCNC2=O)C(=O)c2nc3ccccc3s2)[nH]c2ccc(OC)cc12` stands 7500 nM; under `CC(C)C[C@H](NC(=O)c1ccc[nH]1)C(=O)N[C@@H](C[C@@H]1CCNC1=O)C(=O)c1nc2ccccc2s1`, 1700 nM; under `CC(C)C[C@H](NC(=O)C1CCC(=O)N1)C(=O)N[C@@H](C[C@@H]1CCNC1=O)C(=O)c1nc2ccccc2s1` (mixture of isomers), 2700 nM.
